An excerpt weighted towards active compounds, which were near 1.9% of everything screened.
Autophagy mod – autophagy modulators in MEF cells, primary screen, imaging, high-content, MEF GFP-LC3; MEF GFP-LC3 puncta imaging; test concentration mostly 10 µM; calls only at 10 µM (by protocol); 190,000 compounds, 0.98% hits; AID 463193, 2010;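 active = percentage of spot-positive cells more than 3 SD above its plate mean, without a fluorescence outlier flag or 80% toxicity; inconclusive = no clear call, values can overlap the other calls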
Insulin prom up – insulin promoter activators in MIN6 cells, imaging, high-content screening, mouse beta cells; 190,000 compounds, 0.3% hits; AID 1625, 2009; z-score at 5 µM; MIN6 insulin promoter-GFP reporter; hits give high values;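 active = z-score above 3 at 5 µM with at least 500 cells counted in the well; inconclusive = wells under 500 cells, flagged as cytotoxic or low count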
HSV augment – enhancers of HSV replication in host cells, fold increase, host cell viability; HSV replication augmentation in cells; 220,000 compounds, 0.005% hits; maximum fold increase; in the data active = maximum fold increase above about 1.5; inconclusive = no clear call, values can overlap the other calls; tested in PC3 cells
Furin inh – human furin inhibitors, primary screen, biochemical, fluorescence intensity. P09958. AID 463115, 2010. purified furin, fluorogenic substrate cleavage. 220,000 compounds, 0.061% hits. inhibition, % at 20 µM or 30 µM; in the data active = inhibition above about 25%
Target sequence (P09958 108-714 limits assumed): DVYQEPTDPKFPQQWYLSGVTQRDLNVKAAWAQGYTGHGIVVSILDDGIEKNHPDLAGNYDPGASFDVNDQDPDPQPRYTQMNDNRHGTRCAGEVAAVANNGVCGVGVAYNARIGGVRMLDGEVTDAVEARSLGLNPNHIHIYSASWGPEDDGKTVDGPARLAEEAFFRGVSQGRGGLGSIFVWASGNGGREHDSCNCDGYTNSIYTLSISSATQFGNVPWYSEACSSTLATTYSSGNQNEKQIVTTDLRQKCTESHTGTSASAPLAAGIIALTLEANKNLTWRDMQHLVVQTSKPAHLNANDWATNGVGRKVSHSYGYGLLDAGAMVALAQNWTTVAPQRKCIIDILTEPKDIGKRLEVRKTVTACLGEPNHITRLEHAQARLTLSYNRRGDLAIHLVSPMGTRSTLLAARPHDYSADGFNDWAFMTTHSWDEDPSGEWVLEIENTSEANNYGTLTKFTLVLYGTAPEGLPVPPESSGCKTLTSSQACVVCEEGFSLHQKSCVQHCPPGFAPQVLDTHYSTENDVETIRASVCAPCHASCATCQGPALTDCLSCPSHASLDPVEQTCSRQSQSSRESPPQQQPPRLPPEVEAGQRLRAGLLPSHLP
MT stabilizer – microtubule stabilizers in HeLa cells, primary screen, imaging, high-content imaging; HeLa tubulin immunostaining HCS, 24 h; share of cells brighter than vehicle mean+2SD; 200,000 compounds, 0.83% hits; AID 2205, 2009; % tubulin-high responders, % at 10 µM;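 active = plate Z-score above 3 for both tubulin-high and condensed-nucleus cell shares, with cell loss under 80%, at 10 µM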;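 note: anti alpha tubulin signal scored within the nucleus-defined area of each cell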
bCat nuc transl – modulators of beta-catenin nuclear translocation, primary screen, imaging, HeLa cells, immunofluorescence, high-content; nuclear translocation activity, % at 5 µM; 190,000 compounds, 0.3% hits; AID 1665, 2009;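 active = nuclear translocation activity above 50% at 5 µM, with a well cell count of 50 or more; inconclusive = wells under 50 cells across six images, flagged as toxic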;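 note: per-cell ratio of nuclear to cytoplasmic median beta-catenin stain intensity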
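Read-out: Nuclear/cytoplasmic beta-catenin signal ratio, % activation | Assay system: Human HeLa cell line | Times: 24 h compound exposure at 37°C, 5% CO2 | Signal: Fluorescence imaging of beta-catenin antibody stain plus DAPI | Dosing: 5 µM primary, 0.02–20 µM confirmation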
Large screens that a line does not name were inactive.

CCN1/C(=C/C=C/c2oc3ccc4ccccc4c3[n+]2CC)Oc2ccc3ccccc3c21	Autophagy mod inconclusive, MT stabilizer 80 (no result: Insulin prom up, HSV augment, bCat nuc transl)
Cc1ccc(CC(=O)NCc2ccc(F)cc2)cc1	MT stabilizer 25
OC(COc1cccc2ccccc12)CN1CCN(c2ccccc2Cl)CC1 (centres undefined)	Insulin prom up 3.5 (no result: Autophagy mod, MT stabilizer)
O=C(Nc1ccc(Cc2ccncc2)cc1)c1cc([N+](=O)[O-])ccc1N1CCOCC1	none
CCC(=O)NC(c1cccs1)c1cc(Cl)c2cccnc2c1O (centres undefined)	Autophagy mod active
Cc1cccc(NC(=O)CSc2cc(C)c(C#N)c3nc4ccccc4n23)c1	none (no result: Autophagy mod, MT stabilizer)
CCC(C)N(CC(=O)Nc1cccc(C)c1C)C(=O)CCl (centres undefined)	Autophagy mod active
CC(OC(=O)c1oc2ccccc2c1COc1ccccc1)C(=O)NC(N)=O (centres undefined)	Autophagy mod active
COc1ccccc1S(=O)(=O)Cc1ccc(C(=O)N2CCN(c3ccccc3)CC2)o1	none
Cc1ccc(-c2cc(C(F)F)n3ncc(C(=O)Nc4c(C)nn(Cc5c(Cl)cccc5Cl)c4C)c3n2)cc1	Autophagy mod active
CCC(CC)NC(=O)Nc1cccc(C)c1C	none
CC1=CC(C)(C)N(S(=O)(=O)c2ccc(C)cc2)c2cc(C)ccc21	Autophagy mod active, MT stabilizer 21 (no result: Insulin prom up, bCat nuc transl)
COc1ccc(C(=O)c2ccc(OC)cc2OC)cc1	bCat nuc transl 56 (no result: Autophagy mod, MT stabilizer)
Cc1ccc(N(C(=O)CNC(=O)c2ccco2)C(C(=O)NC2CCCC2)c2cccnc2)cc1C (centres undefined)	none
C=C(C)COc1ccc(-c2nc(N)ncc2Oc2ccc(OC)cc2)c(O)c1	none (no result: HSV augment)
CC1(C)[C@@H](O)CC[C@]2(C)C3C(O)C=C4[C@H]5C[C@@](C)(C(=O)O)CC[C@]5(C)CC[C@]4(C)[C@]3(C)CC[C@@H]12 (some centres undefined)	none (no result: Autophagy mod, MT stabilizer)
CCOC(=O)/C(=C/C=C1\Sc2cc(OCC)c(OCC)cc2N1CC)C(C)=O	Autophagy mod active, Insulin prom up 16 (no result: HSV augment, bCat nuc transl)
COc1ccc2[nH]c(=O)c(CN(CC3CCCO3)C(=S)Nc3ccccc3)cc2c1 (centres undefined)	none
Cc1ccc(S(=O)(=O)N2CCN(CC(=O)N/N=C\c3ccc(Cl)c([N+](=O)[O-])c3)CC2)cc1	none
O=C(Cc1c[nH]c2ccccc12)N1CCc2ccccc21	Furin inh 35 (no result: Insulin prom up, bCat nuc transl)
CC1(C)CC(=O)C2=C(C1)NC(=O)CC2c1cc(F)ccc1F (centres undefined)	none
C=CCNC(=S)NNC(=O)c1csc(C)c1C	none
CC(=O)Nc1ccc(NC(=O)CN(c2ccc([N+](=O)[O-])cc2)S(=O)(=O)c2ccccc2)cc1	none
Cc1ccc2[nH]c(-c3ccccc3)c(CN(C)C)c(=O)c2c1	Insulin prom up 4.2
COC(=O)COc1cccc2c(=O)n(CC(=O)NCCc3ccccc3)ccc12	none
Cn1c(=O)c2ncn(CC(=O)O)c2n(C)c1=O	none (no result: Autophagy mod, MT stabilizer)
COc1ccc(C2CC(c3ccc(F)cc3)n3nc(NS(C)(=O)=O)nc3N2)cc1 (centres undefined)	none (no result: Autophagy mod, MT stabilizer)
CC(=Nc1ccc(C)cc1)c1sc2ccccc2c1O	HSV augment inconclusive
O=c1c2ccc([N+](=O)[O-])cc2ncn1CCOc1ccc(Cl)cc1	none (no result: Insulin prom up)
Cc1cc(=O)oc2cc(OCC3CC(c4ccc(Br)cc4)=NO3)ccc12 (centres undefined)	MT stabilizer 20
CC1(C)CC(=O)C=C(C(=O)N2CCCC(C(=O)c3cccc(Cl)c3)C2)O1 (centres undefined)	none
O=C(NCCO)/C(=C/c1ccc2c(c1)OCO2)NC(=O)c1ccc(Br)cc1	Autophagy mod active
CC(=O)Nc1cccc(C(=O)/C=C/c2ccc(C)cc2)c1	none
CCOC(=O)c1cc(CC)sc1/N=C/C1=C(O)CCCC1=O	Furin inh 37 (no result: bCat nuc transl)
COc1cccc(C(=O)N(c2ccccc2)C2C=CS(=O)(=O)C2)c1 (centres undefined)	none
CCN(CCn1cccn1)C(=O)CC1C(=O)NCCN1Cc1ccc(OC)c(OC)c1 (centres undefined)	Autophagy mod active
Cc1ccc(CNC(=O)CNC(=S)N(Cc2ccccc2)Cc2ccccc2F)cc1	Autophagy mod active
COc1cccc2c(=O)n(CC(=O)Nc3ccc(F)cc3)ccc12	none
COc1ccc(OC)c(C2=NOC(C(=O)NCc3ccco3)C2)c1 (centres undefined)	MT stabilizer 21 (no result: bCat nuc transl)
Cc1cc2cc(CN(CC3CCCO3)C(=S)Nc3ccccc3)c(=O)[nH]c2cc1C (centres undefined)	Insulin prom up inconclusive, MT stabilizer 14
COc1ccc2c(c1)C(C)=CC(C)(C)N2S(=O)(=O)c1ccc(C)cc1	bCat nuc transl 63
FC(F)Sc1nc2ccccc2[nH]1	none (no result: Autophagy mod, MT stabilizer)
Cc1nn(Cc2c(Cl)cccc2Cl)c(C)c1NC(=O)c1cnn2c(C(F)F)cc(-c3ccccc3)nc12	none
N#CC1=C(SCC(=O)NCc2ccccc2)NC(=O)CC1c1ccco1 (centres undefined)	none
Cc1ccc2nc(Cl)c3cc(C(=O)NCCCN4CCCC4)sc3c2c1	none
COc1cccc(N/C(SC)=C(/C#N)C(N)=O)c1	MT stabilizer 22
CC(C)(C)c1ccc(C(=O)CCCSC2=C(C#N)C(c3ccco3)C3=C(CCCC3=O)N2)cc1 (centres undefined)	none (no result: HSV augment)
COc1ccccc1Nc1nc(Cl)c(C=O)s1	Insulin prom up 3.2
N#CC1=C(SCC(=O)c2ccccc2)NC2=C(C(=O)CCC2)C1c1ccco1 (centres undefined)	bCat nuc transl 171 (no result: HSV augment)
COc1cc(/C=N/NC(=O)c2[nH]nc3c2CCc2ccccc2-3)ccc1O	MT stabilizer 24
Cc1ccc([N+](=O)[O-])cc1NC(=O)C(C)NS(=O)(=O)c1ccc(F)cc1 (centres undefined)	none
CSc1ccccc1C(=O)N1CCc2ccccc2C1	Autophagy mod active
O=C1C(Nc2ccc(O)cc2)=C/C(=N/S(=O)(=O)c2cccs2)c2ccccc21	Autophagy mod active
CSc1ccc(NC(=O)c2cccnc2)cc1C#N	none
Cc1ccc(C)c(N(CC(=O)N/N=C/c2ccc(-c3ccc([N+](=O)[O-])cc3)o2)S(=O)(=O)c2ccccc2)c1	Autophagy mod active
CCOc1ccc2nc(NC(=S)N(C)C)sc2c1	Autophagy mod active (no result: bCat nuc transl)
Cc1ccc(NC(=O)/C=C/c2ccc([N+](=O)[O-])s2)cc1	Insulin prom up 17
C/C(=N/NC(=O)CCc1c(C)n[nH]c1C)c1cccc([N+](=O)[O-])c1	none (no result: Autophagy mod, MT stabilizer)
CCCSc1ccc2nc(NC(=O)OC)[nH]c2c1	MT stabilizer 20 (no result: Insulin prom up, bCat nuc transl)
